FN deposit inh: fibronectin deposition inhibition; AH1F fibroblasts, Alexa488-fibronectin deposition fluorescence, overnight; 350,000 tested, 0.086% active; AID 743247; inhibition, % at 12.6 µM;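 active means mean inhibition across replicates of 30% or more, regardless of how many single replicates reach that level; inconclusive means mean under 30% yet at least half of replicates reach 30%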
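Material – AH1F fibroblast monolayer, labelled fibronectin deposition · Reagent – labelled fibronectin 24 nM · Timing – 1 h adhesion, overnight exposure · Measured by – fluorescence at 485 nm excitation, 525 nm emission · Read-out – inhibition of fibronectin deposition signal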
TROY NFkB inh: TROY signaling inhibition | Q293 LMP1-TROYcd NF-kB luciferase reporter, 4 h | 360,000 tested, 0.98% active | inhibition, % at 10 µM | AID 1347056;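 active means compounds whose plate-normalised and pattern-corrected inhibition of the luciferase reporter signal at the single screening dose is 50% or more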
LGR2 antag: blocks bursicon-induced cAMP signaling via Drosophila LGR2. HEK293 LGR2, CRE-luciferase, bursicon-stimulated, 4 h. inhibition, % at 9.99 µM. 380,000 tested, 0.35% active;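 active means drop in luminescence signal, shown as inhibition above about 50% in the replicate tests, limit read from the data, passing the limit was not always enough; inconclusive means probably only some replicates passing the limit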;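 further: agonist challenge used bursicon conditioned medium at about half maximal strength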
XiGFP reactiv: X-chromosome reactivation activator | XiGFP mouse fibroblasts, % GFP-positive cells imaging, 3 d; cells co-treated with 5-aza-dC sensitizer; scaled so ellipticine positive control = 100% | activation, % at 7.58 µM | 360,000 tested, 0.055% active | AID 743238;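 active means mean normalized replicate activation at least 10% and every replicate at or above 10%; inconclusive means only one of the two criteria met; inactive means mean below 10% and not all replicates reach 10%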
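assay system = SV40-immortalized XiGFP fibroblast cells, line 68-5-11 | buffer or medium = DMEM plus 5-aza-dC sensitizer | doses = single-point pinned compound dosing | times = 3-day compound exposure, then 15 min fixation at room temperature | benchmarks = positive control ellipticine, 6 µM final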
EWS-Fli inh: blocks EWS/Fli oncoprotein-driven transcription | inhibition, % at 12.6 µM | 350,000 tested, 0.67% active | A673 NR0B1-luciferase reporter, viability-normalised;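 active means mean inhibition of at least 50% after viability correction, with every replicate also passing that limit; inconclusive means mean reaches 50% but only one of two replicates passes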;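 further: firefly luciferase signal divided by Alamar Blue viability fluorescence both relative to DMSO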
TWEAK Fn14 block: inhibitors of TWEAK-Fn14 interaction signaling; AID 1159606; inhibition, % at 10 µM; 360,000 tested, 2% active; TWEAK-stimulated Fn14 reporter cells, luciferase luminescence, 8 h; in the data active means inhibition above about 50%
Each line names hits and unclear results; the compound was inactive in the other large screens. This is a sample that favours compounds with a hit; in the whole collection about 2.3% have one here.

O=C(Nc1ccccc1C(=O)O)c1cc(S(=O)(=O)N2CCCCC2)c(Cl)cc1Cl	TWEAK Fn14 block 56
CCCOc1ccc(C(=O)Nc2cccnc2)cc1	none
CC[C@@]1(O)C(=O)OCc2c1cc1n(c2=O)Cc2cc3c(CN(C)C)c(O)ccc3nc2-1	TROY NFkB inh 79, LGR2 antag 97, EWS-Fli inh 63
COc1ccc2c3c([nH]c2c1)[C@H](CO)N(Cc1ccccc1)CC31CN(S(C)(=O)=O)C1	none (no result: FN deposit inh, TROY NFkB inh, LGR2 antag, EWS-Fli inh, TWEAK Fn14 block)
O=C(Nc1ccccc1)c1cc([N+](=O)[O-])ccc1Cl	none
COc1ccc(NC(=O)CCc2nc3ccccc3s2)c(OC)c1	none
Cc1c(CCC(=O)N2CCC[C@H]2C(=O)O)c(=O)oc2cc3oc4c(c3cc12)CCCC4	TWEAK Fn14 block 76 (no result: FN deposit inh, LGR2 antag, XiGFP reactiv, EWS-Fli inh)
C[n+]1c(-c2ccccc2)cc2c(=Cc3ccccc3)c3ccccc3n21	LGR2 antag inconclusive, EWS-Fli inh 53, TWEAK Fn14 block 74
O=C(Cc1ccccc1)N1CCNCC1	none
COC(=O)C1=CN(c2ccc(OC)cc2OC)C(N)=C(C#N)C1c1cccc([N+](=O)[O-])c1 (stereo unspecified)	EWS-Fli inh 57 (no result: TROY NFkB inh, TWEAK Fn14 block)
Cc1ccccc1NC(=O)N1CCCC(c2nc(-c3ccc(C(C)C)cc3)no2)C1 (stereo unspecified)	TROY NFkB inh 74, TWEAK Fn14 block 55 (no result: FN deposit inh, LGR2 antag, XiGFP reactiv)
O=C(NCCc1cccs1)c1ccc(Cl)cc1	TWEAK Fn14 block 59
C[C@H]1CN([C@@H](C)CO)S(=O)(=O)c2ccc(C#CCC3CCCC3)cc2O[C@H]1CN(C)C(=O)c1cnccn1	none (no result: TROY NFkB inh, TWEAK Fn14 block)
COc1ccccc1C(=O)Nc1nc2ccc(S(C)(=O)=O)cc2s1	none (no result: FN deposit inh, LGR2 antag, XiGFP reactiv, EWS-Fli inh)
COc1ccc(NC(=O)c2ccc(Cl)nc2)cc1S(=O)(=O)N1CCOCC1	none
Brc1ccc(N=Nc2ccc3ccccc3n2)cc1	TROY NFkB inh 76, LGR2 antag 95, EWS-Fli inh 77, TWEAK Fn14 block 99
O=C(C[C@H]1CC[C@@H]2[C@H](COC[C@@H](O)CN2S(=O)(=O)c2cccc(F)c2)O1)Nc1ccccc1	none (no result: TROY NFkB inh, EWS-Fli inh, TWEAK Fn14 block)
NC(=O)c1cc2ccncc2c2ccccc12	TROY NFkB inh 58
CN(c1ccc(OCC(=O)Nc2nc3ccccc3s2)cc1)S(=O)(=O)c1ccccc1	TROY NFkB inh 51 (no result: FN deposit inh)
Nc1c(C(=O)NCC2CCCO2)sc2nc3c(c(-c4ccco4)c12)CC/C3=C\c1ccco1 (stereo unspecified)	TWEAK Fn14 block 89 (no result: LGR2 antag)
O=C1c2ccccc2C(=Cc2cccnc2)c2ccccc21	XiGFP reactiv inconclusive (no result: LGR2 antag)
O=C1N[C@H](c2ccccc2)COCc2cn(nn2)CC[C@H]1Cc1ccc(Cl)cc1	none (no result: TROY NFkB inh, LGR2 antag, EWS-Fli inh, TWEAK Fn14 block)
COc1ccc2oc(C(=O)Nc3ccccn3)c(C)c2c1	TWEAK Fn14 block 52 (no result: FN deposit inh, EWS-Fli inh)
COc1ccc(OC(=O)N2C/C(=C/c3ccccc3)C(=O)/C(=C\c3ccccc3)C2)cc1	LGR2 antag inconclusive, TWEAK Fn14 block 90
CCC(=O)N(C)C[C@@H]1Oc2cc(C#Cc3ccccc3)ccc2S(=O)(=O)N([C@@H](C)CO)C[C@H]1C	none (no result: TROY NFkB inh, TWEAK Fn14 block)
C[C@H]1CN([C@@H](C)CO)C(=O)c2cccc(NC(=O)c3cnccn3)c2O[C@H]1CN(C)Cc1ccc2c(c1)OCO2	none (no result: FN deposit inh, TROY NFkB inh, TWEAK Fn14 block)
C[C@H](CO)N1C[C@H](C)[C@@H](CN(C)S(C)(=O)=O)OCCCC[C@H](C)Oc2ccc(NC(=O)CCC(F)(F)F)cc2C1=O	none (no result: FN deposit inh, TROY NFkB inh, TWEAK Fn14 block)
CC(=O)c1ccc(-n2c(C)c(C(C)=O)c3cc(O)ccc32)cc1	none
CCOCCCNC(=O)c1cc2c(s1)-c1ccccc1SC2	none
CCOc1cc(/C=C(\CC(=O)O)c2nc3ccccc3s2)ccc1OC	TWEAK Fn14 block 62
C[C@@H]1CN([C@H](C)CO)C(=O)c2cc(NC(=O)c3ccncc3)ccc2O[C@@H](C)CCCCO[C@@H]1CN(C)Cc1ccc(C(=O)O)cc1	none (no result: FN deposit inh, TROY NFkB inh, TWEAK Fn14 block)
COc1cc(/C=C/C(=O)OCC(=O)NNC(=O)c2cc(Cl)ccc2OC)ccc1O	none
CO[C@H]1CN(C)C(=O)c2ccc(NC(=O)C3CC3)cc2OC[C@H](C)N(C(=O)Cc2ccccn2)C[C@H]1C	none (no result: TROY NFkB inh, TWEAK Fn14 block)
COCCn1c(C)cc(C(=O)COC(=O)c2ccc(Cl)c(S(N)(=O)=O)c2)c1C	TWEAK Fn14 block 72
O=C1OC2(CCCCC2)OC(=O)C1=CNc1nccs1	TWEAK Fn14 block 55 (no result: FN deposit inh, TROY NFkB inh, LGR2 antag, XiGFP reactiv, EWS-Fli inh)
CC[n+]1c(/C=C2/C=C(C)CC(C)C2)sc2ccccc21 (stereo unspecified)	none
O=C(NC(=S)Nc1cccc(Cl)c1N1CCCCC1)c1ccc2c(c1)OCCO2	TROY NFkB inh 70, TWEAK Fn14 block 71 (no result: EWS-Fli inh)
CC[C@@H](C(=O)[C@@H](C)[C@@H](O)[C@H](C)CCc1ccc(C)c(O)c1C(=O)O)[C@H]1O[C@](CC)([C@H]2CC[C@](O)(CC)[C@H](C)O2)C[C@@H]1C	TROY NFkB inh 76, LGR2 antag 70, TWEAK Fn14 block 86
COc1ccc(CCN2C(=O)CSC2=Nc2ccc(C(C)C)cc2)cc1OC	TWEAK Fn14 block 58
CCCn1c(NC(=O)c2ccc(Cl)c(S(=O)(=O)N3CCCC3)c2)nc2ccccc21	TWEAK Fn14 block 60 (no result: FN deposit inh, LGR2 antag, XiGFP reactiv, EWS-Fli inh)
Cc1cccc(OCC(=O)Nc2cc(S(=O)(=O)N3CCCCC3)ccc2N2CCN(C)CC2)c1	TROY NFkB inh 85
COc1ccc(C(C(=O)NC2CCCCC2)N(C(=O)CCl)c2ccc(OC)cc2)cc1 (stereo unspecified)	TWEAK Fn14 block 64 (no result: FN deposit inh, LGR2 antag, XiGFP reactiv, EWS-Fli inh)
CCC(=O)Nc1ccc2c(c1)C(=O)N(C)C[C@H](OC)[C@@H](C)CN(Cc1ccccn1)[C@@H](C)CO2	none (no result: TROY NFkB inh, TWEAK Fn14 block)
CCc1ccc(Nc2n[n+](-c3ccccc3)c(-c3c(Cl)cccc3Cl)s2)cc1	TROY NFkB inh 59, TWEAK Fn14 block 52
c1c2c(cc3sc(N4CCCCC4)nc13)OCO2	TWEAK Fn14 block 73 (no result: LGR2 antag, XiGFP reactiv, EWS-Fli inh)
Cc1ccc(OCC(=O)Nc2cccc(S(=O)(=O)N3CCCC3)c2)cc1C	none
CCCCNS(=O)(=O)c1ccc(NC(=O)C(Sc2ccccc2)c2ccccc2)cc1 (stereo unspecified)	TWEAK Fn14 block 63 (no result: EWS-Fli inh)
COc1ccc(N(C(=O)CCl)C(C(=O)NCCc2ccccc2)c2cccs2)cc1Cl (stereo unspecified)	FN deposit inh 34, EWS-Fli inh 68, TWEAK Fn14 block 52
C[C@H](CO)N1C[C@H](C)[C@H](CN(C)CC2CCCCC2)Oc2ccc(NC(=O)Nc3ccc(F)cc3)cc2CC1=O	EWS-Fli inh 60 (no result: FN deposit inh, TROY NFkB inh, TWEAK Fn14 block)
C[C@H]1CN([C@@H](C)CO)C(=O)Cc2cc(NS(C)(=O)=O)ccc2O[C@@H]1CN(C)C(=O)Nc1ccc2c(c1)OCO2	none (no result: FN deposit inh, TROY NFkB inh, TWEAK Fn14 block)
CN1[C@@H]2c3ccc(/C=C/c4ccccc4)c(=O)n3C[C@@H]2[C@@H](CO)[C@@H]1C(=O)NC1CCC1	none (no result: TROY NFkB inh, TWEAK Fn14 block)
O=c1/c(=C/c2ccc(O)c([N+](=O)[O-])c2)sc2nc3ccccc3n12	none
COc1ccc(CNC(=O)c2cccc3c(-c4cccc(C(N)=O)c4)coc23)cc1OC	TROY NFkB inh 63, TWEAK Fn14 block 91
C[C@@H]1CN([C@H](C)CO)C(=O)c2cccc(NC(=O)Nc3cccc4ccccc34)c2O[C@@H]1CN(C)Cc1ccc(-c2ccccc2)cc1	none (no result: FN deposit inh, TROY NFkB inh, TWEAK Fn14 block)
C[C@H](NC(=O)C[C@H]1C[C@@H]2c3cc(NC(=O)Cc4ccncc4)ccc3O[C@@H]2[C@H](CO)O1)c1ccccc1	none (no result: FN deposit inh, TROY NFkB inh, TWEAK Fn14 block)
CC(C)NC(=O)N(C)C[C@H]1Oc2ccc(NC(=O)Nc3ccc(C(F)(F)F)cc3)cc2CC(=O)N([C@H](C)CO)C[C@H]1C	none (no result: TROY NFkB inh, TWEAK Fn14 block)
Cc1cc(C(=O)CSc2nnc(-c3ccccc3)o2)c(C)n1CC1COc2ccccc2O1 (stereo unspecified)	none (no result: FN deposit inh, XiGFP reactiv, EWS-Fli inh)
CC(=O)NCCc1ccc(S(=O)(=O)N2CCCC2)cc1	TWEAK Fn14 block 82 (no result: FN deposit inh, LGR2 antag, XiGFP reactiv, EWS-Fli inh)
O=C(Cn1ncc(Cl)c(Cl)c1=O)NC(=O)NC1CCCCC1	LGR2 antag 96, EWS-Fli inh 62, TWEAK Fn14 block 104

High-throughput results as filed in PubChem.
